Values after ≈ are worked out from the molar mass of the structure shown.
Columns and labels:
[1] = tested on: A549; assay: in vitro anticancer activity against cultured A549 human tumor(lung) cell line; assay type: functional, cell-based
Procedure, shortened: (§1)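 Human tumour cell lines grown in RPMI-1640 with 25 mM HEPES, 2% NaHCO3, 10% fetal bovine serum and 100 μg/mL kanamycin at 37 °C under 5% CO2. Cells had 3 days of continuous compound exposure in 96-well plates. Fixed with 10% TCA and stained with 0.4% sulforhodamine B; dye dissolved in 20 mM Tris pH 8.0 and read at 562 nm. Treatments run in duplicate. IC50 interpolated from fitted dose-response curves.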

[2] = tested on: KB; assay: in vitro anticancer activity against cultured KB(epidermoid) human tumor cell line; assay type: functional, cell-based; procedure, shortened: as §1
[3] = tested on: U-87 MG; assay: in vitro anticancer activity against cultured U87MG (glioblastoma) human tumor cell line; assay type: functional, cell-based, U-87MG ATCC; procedure, shortened: as §1
[4] = tested on: HCT-8; assay: in vitro inhibition of tumor cell growth in cultured HCT-8 human tumor cell line; assay type: functional, cell-based; procedure, shortened: as §1
[5] = tested on: MCF7; assay: in vitro inhibition of tumor cell growth in cultured MCF-7 human tumor cell line; assay type: functional, cell-based; procedure, shortened: as §1
[6] = tested on: PC-3; assay: in vitro inhibition of tumor cell growth in cultured PC-3 human tumor cell line; assay type: functional, cell-based; procedure, shortened: as §1
[7] = tested on: HepG2; assay: in vitro inhibition of tumor cell growth in cultured HepG2 human tumor cell line; assay type: functional, cell-based; procedure, shortened: as §1
[8] = Mean IC50 for all seven tumor cell lines was determined; assay type: functional; procedure, shortened: as §1
[9] = tested on: A549; assay: in vitro inhibition of tumor cell growth in cultured A549 human tumor cell line; assay type: functional, cell-based; procedure, shortened: as §1
[10] = tested on: KB; assay: in vitro inhibition of tumor cell growth in cultured KB human tumor cell line; assay type: functional, cell-based; procedure, shortened: as §1
[11] = tested on: U-87 MG; assay: in vitro inhibition of tumor cell growth in cultured U87MG human tumor cell line; assay type: functional, cell-based, U-87MG ATCC; procedure, shortened: as §1

SMILES | IC50 [1] | IC50 [2] | IC50 [3] | IC50 [4] | IC50 [5] | IC50 [6] | IC50 [7] | Mean IC50 [8] | IC50 [9] | IC50 [10] | IC50 [11]
CO[C@@]12[C@H](COC(N)=O)C3=C(C(=O)C(C)=C(NCc4ccc(CNC5=C(C)C(=O)C6=C(C5=O)[C@@H](COC(N)=O)[C@@]5(OC)[C@H]7NC7CN65)cc4)C3=O)N1CC1N[C@@H]12 (stereo partly specified) | > 1 µg/mL | > 1 µg/mL | > 1 µg/mL | – | – | – | – | – | – | – | –
CO[C@@]12[C@H](COC(N)=O)C3=C(C(=O)C(C)=C(Nc4ccc(CCc5ccc(NC6=C(C)C(=O)C7=C(C6=O)[C@@H](COC(N)=O)[C@@]6(OC)[C@H]8NC8CN76)cc5)cc4)C3=O)N1CC1N[C@@H]12 (stereo partly specified) | 0.095 µg/mL (≈ 0.112 µM) | 0.215 µg/mL (≈ 0.254 µM) | 0.51 µg/mL (≈ 0.602 µM) | 0.11 µg/mL (≈ 0.13 µM) | 0.21 µg/mL (≈ 0.248 µM) | 0.2 µg/mL (≈ 0.236 µM) | 0.16 µg/mL (≈ 0.189 µM) | 0.2 µg/mL | – | – | –
CO[C@@]12[C@H](COC(N)=O)C3=C(C(=O)C(C)=C(Nc4ccc(Oc5ccc(NC6=C(C)C(=O)C7=C(C6=O)[C@@H](COC(N)=O)[C@@]6(OC)[C@H]8NC8CN76)cc5)cc4)C3=O)N1CC1N[C@@H]12 (stereo partly specified) | 0.062 µg/mL (≈ 0.0743 µM) | 0.064 µg/mL (≈ 0.0767 µM) | 0.32 µg/mL (≈ 0.383 µM) | 0.06 µg/mL (≈ 0.0719 µM) | 0.14 µg/mL (≈ 0.168 µM) | 0.08 µg/mL (≈ 0.0958 µM) | 0.05 µg/mL (≈ 0.0599 µM) | 0.11 µg/mL | – | – | –
CO[C@@]12[C@H](COC(N)=O)C3=C(C(=O)C(C)=C(Nc4ccccc4)C3=O)N1C[C@@H]1N[C@@H]12 | – | – | – | 0.004 µg/mL (≈ 0.00975 µM) | 0.06 µg/mL (≈ 0.146 µM) | 0.11 µg/mL (≈ 0.268 µM) | 0.05 µg/mL (≈ 0.122 µM) | 0.09 µg/mL | 0.02 µg/mL (≈ 0.0487 µM) | 0.13 µg/mL (≈ 0.317 µM) | 0.26 µg/mL (≈ 0.633 µM)
CO[C@@]12[C@H](COC(N)=O)C3=C(C(=O)C(C)=C(N)C3=O)N1C[C@H]1[C@@H]2N1C(=O)CCCCC(=O)N1[C@@H]2CN3C4=C(C(=O)C(N)=C(C)C4=O)[C@H](COC(N)=O)[C@]3(OC)[C@@H]21 | 0.76 µg/mL (≈ 0.976 µM) | > 1 µg/mL | > 1 µg/mL | – | – | – | – | – | – | – | –
CO[C@@]12[C@H](COC(N)=O)C3=C(C(=O)C(C)=C(N)C3=O)N1C[C@H]1[C@@H]2N1C(=O)CCCCCC(=O)N1[C@H]2[C@@H]1CN1C3=C(C(=O)C(N)=C(C)C3=O)[C@@H](COC(N)=O)[C@@]21OC | 0.68 µg/mL (≈ 0.858 µM) | > 1 µg/mL | > 1 µg/mL | – | – | – | – | – | – | – | –
CO[C@@]12[C@H](COC(N)=O)C3=C(C(=O)C(C)=C(N)C3=O)N1C[C@H]1[C@@H]2N1C(=O)CCCC(=O)N1[C@H]2[C@@H]1CN1C3=C(C(=O)C(N)=C(C)C3=O)[C@@H](COC(N)=O)[C@@]21OC | 0.67 µg/mL (≈ 0.876 µM) | > 1 µg/mL | > 1 µg/mL | – | – | – | – | – | – | – | –
CO[C@@]12[C@H](COC(N)=O)C3=C(C(=O)C(C)=C(NCCCOCCCNC4=C(C)C(=O)C5=C(C4=O)[C@@H](COC(N)=O)[C@@]4(OC)[C@H]6NC6CN54)C3=O)N1CC1N[C@@H]12 (stereo partly specified) | > 10 µg/mL | > 1 µg/mL | > 1 µg/mL | – | – | – | – | – | – | – | –
CO[C@@]12[C@H](COC(N)=O)C3=C(C(=O)C(C)=C(NCCCNCCCNC4=C(C)C(=O)C5=C(C4=O)[C@@H](COC(N)=O)[C@@]4(OC)[C@H]6NC6CN54)C3=O)N1CC1N[C@@H]12 (stereo partly specified) | > 1 µg/mL | > 1 µg/mL | > 1 µg/mL | – | – | – | – | – | – | – | –
CO[C@@]12[C@H](COC(N)=O)C3=C(C(=O)C(C)=C(NCCOCCNC4=C(C)C(=O)C5=C(C4=O)[C@@H](COC(N)=O)[C@@]4(OC)[C@H]6NC6CN54)C3=O)N1CC1N[C@@H]12 (stereo partly specified) | > 10 µg/mL | – | > 10 µg/mL | – | – | – | – | – | – | – | –
CO[C@@]12[C@H](COC(N)=O)C3=C(C(=O)C(C)=C(NCCNCCNC4=C(C)C(=O)C5=C(C4=O)[C@@H](COC(N)=O)[C@@]4(OC)[C@H]6NC6CN54)C3=O)N1CC1N[C@@H]12 (stereo partly specified) | > 1 µg/mL | 0.98 µg/mL (≈ 1.33 µM) | > 1 µg/mL | – | – | – | – | – | – | – | –
CO[C@@]12[C@H](COC(N)=O)C3=C(C(=O)C(C)=C(N)C3=O)N1C[C@H]1[C@@H]2N1C(=O)CCC(=O)N1[C@@H]2CN3C4=C(C(=O)C(N)=C(C)C4=O)[C@H](COC(N)=O)[C@]3(OC)[C@@H]21 | 0.67 µg/mL (≈ 0.892 µM) | > 1 µg/mL | > 1 µg/mL | – | – | – | – | – | – | – | –
COC1=C(C)C(=O)C2=C(C1=O)[C@@H](COC(N)=O)[C@@]1(OC)[C@H]3N[C@H]3CN21 [MITOMYCIN A] | 0.006 µg/mL (≈ 0.0172 µM) | 0.008 µg/mL (≈ 0.0229 µM) | 0.009 µg/mL (≈ 0.0258 µM) | 0.006 µg/mL (≈ 0.0172 µM) | 0.045 µg/mL (≈ 0.129 µM) | 0.02 µg/mL (≈ 0.0573 µM) | 0.008 µg/mL (≈ 0.0229 µM) | 0.014 µg/mL | – | – | –
CO[C@@]12[C@H](COC(N)=O)C3=C(C(=O)C(C)=C(N)C3=O)N1C[C@@H]1N[C@@H]12 [MITOMYCIN] | 0.08 µg/mL (≈ 0.239 µM) | 0.1 µg/mL (≈ 0.299 µM) | 0.97 µg/mL (≈ 2.9 µM) | 0.15 µg/mL (≈ 0.449 µM) | 0.45 µg/mL (≈ 1.35 µM) | 1.55 µg/mL (≈ 4.64 µM) | 0.36 µg/mL (≈ 1.08 µM) | 0.63 µg/mL | – | – | –
